Test results reported in ChEMBL document CHEMBL4261538, “Synthesis and molecular docking studies of xanthone attached amino acids as potential antimicrobial and anti-inflammatory agents” (Medchemcomm, 2017).

Columns and labels:
Staphylococcus aureus [1] = experiment: Antibacterial activity against Staphylococcus aureus at 25 ug/ml incubated for 24 hrs by agar well diffusion method; type: functional
Procedure, shortened: (§1)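 Bacteria grown in nutrient broth at 37 °C for 24 h, then subcultured at room temperature. Compounds dissolved in DMSO at 5 mg mL⁻¹ and 5–20 µL added to 6 mm wells, giving 25, 50, 75, 100 µg per well. Gentamicin was the positive control and DMSO the negative control. Plates held at 37 °C for 24 h, then inhibition zone diameter (mm) measured. Values are means of three determinations.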

Staphylococcus aureus [2] = experiment: Antibacterial activity against Staphylococcus aureus at 50 ug/ml incubated for 24 hrs by agar well diffusion method; type: functional; procedure, shortened: as §1
Staphylococcus aureus [3] = experiment: Antibacterial activity against Staphylococcus aureus at 75 ug/ml incubated for 24 hrs by agar well diffusion method; type: functional; procedure, shortened: as §1
Staphylococcus aureus [4] = experiment: Antibacterial activity against Staphylococcus aureus at 100 ug/ml incubated for 24 hrs by agar well diffusion method; type: functional; procedure, shortened: as §1
Bacillus subtilis [5] = experiment: Antibacterial activity against Bacillus subtilis at 25 ug/ml incubated for 24 hrs by agar well diffusion method; type: functional; procedure, shortened: as §1
Bacillus subtilis [6] = experiment: Antibacterial activity against Bacillus subtilis at 50 ug/ml incubated for 24 hrs by agar well diffusion method; type: functional; procedure, shortened: as §1
Bacillus subtilis [7] = experiment: Antibacterial activity against Bacillus subtilis at 75 ug/ml incubated for 24 hrs by agar well diffusion method; type: functional; procedure, shortened: as §1
Bacillus subtilis [8] = experiment: Antibacterial activity against Bacillus subtilis at 100 ug/ml incubated for 24 hrs by agar well diffusion method; type: functional; procedure, shortened: as §1
Escherichia coli [9] = experiment: Antibacterial activity against Escherichia coli at 25 ug/ml incubated for 24 hrs by agar well diffusion method; type: functional; procedure, shortened: as §1
Escherichia coli [10] = experiment: Antibacterial activity against Escherichia coli at 50 ug/ml incubated for 24 hrs by agar well diffusion method; type: functional; procedure, shortened: as §1
Escherichia coli [11] = experiment: Antibacterial activity against Escherichia coli at 75 ug/ml incubated for 24 hrs by agar well diffusion method; type: functional; procedure, shortened: as §1
Escherichia coli [12] = experiment: Antibacterial activity against Escherichia coli at 100 ug/ml incubated for 24 hrs by agar well diffusion method; type: functional; procedure, shortened: as §1
Klebsiella pneumoniae [13] = experiment: Antibacterial activity against Klebsiella pneumoniae at 25 ug/ml incubated for 24 hrs by agar well diffusion method; type: functional; procedure, shortened: as §1
Klebsiella pneumoniae [14] = experiment: Antibacterial activity against Klebsiella pneumoniae at 50 ug/ml incubated for 24 hrs by agar well diffusion method; type: functional; procedure, shortened: as §1
Klebsiella pneumoniae [15] = experiment: Antibacterial activity against Klebsiella pneumoniae at 75 ug/ml incubated for 24 hrs by agar well diffusion method; type: functional; procedure, shortened: as §1
Klebsiella pneumoniae [16] = experiment: Antibacterial activity against Klebsiella pneumoniae at 100 ug/ml incubated for 24 hrs by agar well diffusion method; type: functional; procedure, shortened: as §1
Staphylococcus aureus [17] = experiment: Antibacterial activity against Staphylococcus aureus incubated for 24 hrs by microdilution method; type: functional
Bacillus subtilis [18] = experiment: Antibacterial activity against Bacillus subtilis incubated for 24 hrs by microdilution method; type: functional
Escherichia coli [19] = experiment: Antibacterial activity against Escherichia coli incubated for 24 hrs by microdilution method; type: functional
Klebsiella pneumoniae [20] = experiment: Antibacterial activity against Klebsiella pneumoniae incubated for 24 hrs by microdilution method; type: functional
Aspergillus niger [21] = experiment: Antifungal activity against Aspergillus niger at 25 ug/ml incubated for 48 hrs by agar well diffusion method; type: functional; details: read-out: DIZ
Procedure, shortened: (§2)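 Compounds dissolved in DMSO at 5 mg mL⁻¹ and 5–20 µL added to 6 mm wells, giving 25, 50, 75, 100 µg per well. Bavistin was the positive control and DMSO the negative control. Plates incubated at 28 °C for 48 h, then inhibition zone diameter (mm) measured. Values are means of three determinations.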

Aspergillus niger [22] = experiment: Antifungal activity against Aspergillus niger at 50 ug/ml incubated for 48 hrs by agar well diffusion method; type: functional; details: read-out: DIZ; procedure, shortened: as §2
Aspergillus niger [23] = experiment: Antifungal activity against Aspergillus niger at 75 ug/ml incubated for 48 hrs by agar well diffusion method; type: functional; details: read-out: DIZ; procedure, shortened: as §2
Aspergillus niger [24] = experiment: Antifungal activity against Aspergillus niger at 100 ug/ml incubated for 48 hrs by agar well diffusion method; type: functional; details: read-out: DIZ; procedure, shortened: as §2
Candida albicans [25] = experiment: Antifungal activity against Candida albicans at 25 ug/ml incubated for 48 hrs by agar well diffusion method; type: functional; details: read-out: DIZ; procedure, shortened: as §2
Candida albicans [26] = experiment: Antifungal activity against Candida albicans at 50 ug/ml incubated for 48 hrs by agar well diffusion method; type: functional; details: read-out: DIZ; procedure, shortened: as §2
Candida albicans [27] = experiment: Antifungal activity against Candida albicans at 75 ug/ml incubated for 48 hrs by agar well diffusion method; type: functional; details: read-out: DIZ; procedure, shortened: as §2
Candida albicans [28] = experiment: Antifungal activity against Candida albicans at 100 ug/ml incubated for 48 hrs by agar well diffusion method; type: functional; details: read-out: DIZ; procedure, shortened: as §2
Fusarium oxysporum [29] = experiment: Antifungal activity against Fusarium oxysporum at 25 ug/ml incubated for 48 hrs by agar well diffusion method; type: functional; details: read-out: DIZ; procedure, shortened: as §2
Fusarium oxysporum [30] = experiment: Antifungal activity against Fusarium oxysporum at 50 ug/ml incubated for 48 hrs by agar well diffusion method; type: functional; details: read-out: DIZ; procedure, shortened: as §2
Fusarium oxysporum [31] = experiment: Antifungal activity against Fusarium oxysporum at 75 ug/ml incubated for 48 hrs by agar well diffusion method; type: functional; details: read-out: DIZ; procedure, shortened: as §2
Fusarium oxysporum [32] = experiment: Antifungal activity against Fusarium oxysporum at 100 ug/ml incubated for 48 hrs by agar well diffusion method; type: functional; details: read-out: DIZ; procedure, shortened: as §2
Erythrocyte = experiment: Anti-inflammatory activity in human RBC assessed as inhibition of hypotonic solution-induced hemolysis after 10 mins by spectrophotometric method; type: functional, cell-based
Procedure, shortened: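 Human blood (heparinized) washed with 0.9% saline, packed cells made into a 40% v/v stock in isotonic phosphate buffer (154 mM NaCl, 10 mM sodium phosphate, pH 7.4). Stock RBC mixed with hypotonic buffer (50 mM NaCl, 10 mM phosphate, pH 7.4) plus sample at 20–100 µg mL⁻¹.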

GENTAMICIN
inhibition zone (IZ) (Staphylococcus aureus [1]): 17 mm | inhibition zone (IZ) (Staphylococcus aureus [2]): 21 mm | inhibition zone (IZ) (Staphylococcus aureus [3]): 29 mm | inhibition zone (IZ) (Staphylococcus aureus [4]): 32 mm | inhibition zone (IZ) (Bacillus subtilis [5]): 21 mm | inhibition zone (IZ) (Bacillus subtilis [6]): 24 mm | inhibition zone (IZ) (Bacillus subtilis [7]): 28 mm | inhibition zone (IZ) (Bacillus subtilis [8]): 33 mm | inhibition zone (IZ) (Escherichia coli [9]): 18 mm | inhibition zone (IZ) (Escherichia coli [10]): 24 mm | inhibition zone (IZ) (Escherichia coli [11]): 29 mm | inhibition zone (IZ) (Escherichia coli [12]): 33 mm | inhibition zone (IZ) (Klebsiella pneumoniae [13]): 19 mm | inhibition zone (IZ) (Klebsiella pneumoniae [14]): 24 mm | inhibition zone (IZ) (Klebsiella pneumoniae [15]): 29 mm | inhibition zone (IZ) (Klebsiella pneumoniae [16]): 34 mm | MIC (Staphylococcus aureus [17]): 26 µg/mL | MIC (Bacillus subtilis [18]): 28 µg/mL | MIC (Escherichia coli [19]): 26 µg/mL | MIC (Klebsiella pneumoniae [20]): 26 µg/mL

CC(C)[C@H](N)C(=O)Oc1ccc2c(=O)c3ccccc3oc2c1.Cl
zone of inhibition at 25 µg/mL (Staphylococcus aureus [1]; read-out: DIZ): 14 mm | zone of inhibition at 50 µg/mL (Staphylococcus aureus [2]; read-out: DIZ): 17 mm | zone of inhibition at 75 µg/mL (Staphylococcus aureus [3]; read-out: DIZ): 21 mm | zone of inhibition at 100 µg/mL (Staphylococcus aureus [4]; read-out: DIZ): 24 mm | zone of inhibition at 25 µg/mL (Bacillus subtilis [5]; read-out: DIZ): 10 mm | zone of inhibition at 50 µg/mL (Bacillus subtilis [6]; read-out: DIZ): 15 mm | zone of inhibition at 75 µg/mL (Bacillus subtilis [7]; read-out: DIZ): 20 mm | zone of inhibition at 100 µg/mL (Bacillus subtilis [8]; read-out: DIZ): 24 mm | zone of inhibition at 25 µg/mL (Escherichia coli [9]; read-out: DIZ): 11 mm | zone of inhibition at 50 µg/mL (Escherichia coli [10]; read-out: DIZ): 15 mm | zone of inhibition at 75 µg/mL (Escherichia coli [11]; read-out: DIZ): 19 mm | zone of inhibition at 100 µg/mL (Escherichia coli [12]; read-out: DIZ): 23 mm | zone of inhibition at 25 µg/mL (Klebsiella pneumoniae [13]; read-out: DIZ): 16 mm | zone of inhibition at 50 µg/mL (Klebsiella pneumoniae [14]; read-out: DIZ): 12 mm | zone of inhibition at 75 µg/mL (Klebsiella pneumoniae [15]; read-out: DIZ): 21 mm | zone of inhibition at 100 µg/mL (Klebsiella pneumoniae [16]; read-out: DIZ): 27 mm | zone of inhibition at 25 µg/mL (Aspergillus niger [21]): 9 mm | zone of inhibition at 50 µg/mL (Aspergillus niger [22]): 12 mm | zone of inhibition at 75 µg/mL (Aspergillus niger [23]): 17 mm | zone of inhibition at 100 µg/mL (Aspergillus niger [24]): 21 mm | zone of inhibition at 25 µg/mL (Candida albicans [25]): 8 mm | zone of inhibition at 50 µg/mL (Candida albicans [26]): 11 mm | zone of inhibition at 75 µg/mL (Candida albicans [27]): 16 mm | zone of inhibition at 100 µg/mL (Candida albicans [28]): 19 mm | zone of inhibition at 25 µg/mL (Fusarium oxysporum [29]): 10 mm | zone of inhibition at 50 µg/mL (Fusarium oxysporum [30]): 15 mm | zone of inhibition at 75 µg/mL (Fusarium oxysporum [31]): 19 mm | zone of inhibition at 100 µg/mL (Fusarium oxysporum [32]): 21 mm | IC50 (Erythrocyte): 82 µg/mL
